The term IC50 denotes the midpoint of a concentration-inhibition curve. Low values mean higher potency, high ones lower potency.

Structures are written as SMILES. Active and inactive are the calls of the source. The calls are words filed in the database; no cut-off is given here.

Consider six compounds from ChEMBL document CHEMBL3228027, “Synthesis and estrogenic properties of 17-epi-ethynylestradiol and its ether derivatives epimestranol and epiquinestrol” (J Med Chem, 1979).

Experiment [1] concerns Rattus norvegicus. The experiment is described as follows: Estrogenic activity in immature rat administered orally with sesame oil as three doses by uterotropic assay relative to ethynylestradiol. The experiment is classed as functional. Put shortly: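 Six-point oral assay in immature rats, with three doses of ethynylestradiol standard and three doses of test compound in sesame oil, 9-15 rats per dose group. Dose-response lines were checked for linearity and parallelism. Relative potency and 95% confidence limits were computed, and values are combined from three assays.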

The species named for experiment [2] is Oryctolagus cuniculus. Kind of experiment: Displacement of 17beta-[3H]estradiol from rabbit uterine estrogen receptor after 16 to 18 hrs by liquid scintillation counting relative to ethynylestradiol. Put shortly: (§1)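 Rabbit uterine cytosol, 0.7 μg protein per tube, with 16000 dpm 17β-[3H]estradiol (113 Ci/mmol) in Tris-HCl pH 8.0, 0.001 M EDTA, 0.25 M sucrose. Eight concentrations from 1 × 10^-10 to 1 × 10^-4 M were run in duplicate and incubated 16-18 h at 4 °C. Bound and free were separated with dextran-coated charcoal, bound radioactivity was read by liquid scintillation, and results were compared with standards.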

Experiment [3] concerns Rattus norvegicus. The experiment is described as follows: Induction of vaginal cornification in ovariectomized mature rat at 0.025 to 0.1 mg/kg, po administered with sesame oil by Allen-Doisy method relative to control. The settings on record: dose mg/kg 0.025-0.1. The experiment is classed as functional. In outline:
(§2)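 Allen-Doisy test in ovariectomized mature rats, 14-59 rats per compound and 4-20 per group. Dose ranges were set from the uterotropic results. A smear counted as positive if it was mainly nucleated or cornified epithelial cells with no leucocytes. Results are given as the dose ranges giving positive smears.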

The nature of experiment [4]: Displacement of 17beta-[3H]estradiol from rabbit uterine estrogen receptor after 16 to 18 hrs by liquid scintillation counting. The arrangement: species or system Oryctolagus cuniculus. Put shortly:
as §1

For experiment [5], the system named is Rattus norvegicus. Kind of experiment: Induction of vaginal cornification in ovariectomized mature rat at 0.005 to 0.010 mg/kg, po administered with sesame oil by Allen-Doisy method relative to control. Format: functional. The settings on record: dose mg/kg 0.005-0.010. In outline: as §2
The species named for experiment [6] is Oryctolagus cuniculus. The experiment is described as follows: Displacement of 17beta-[3H]estradiol from rabbit uterine estrogen receptor at 1 x 10^-4 M after 16 to 18 hrs by liquid scintillation counting. Put shortly:
as §1

Experiment [7] concerns Rattus norvegicus. Kind of experiment: Induction of vaginal cornification in ovariectomized mature rat at 0.25 to 0.5 mg/kg, po administered with sesame oil by Allen-Doisy method relative to control. The settings on record: dose mg/kg 0.25-0.5. The experiment is classed as functional. Put shortly: as §2
The test system of experiment [8] is Rattus norvegicus. The experiment is described as follows: Induction of vaginal cornification in ovariectomized mature rat at 5 to 10 mg/kg, po administered with sesame oil by Allen-Doisy method relative to control. Format: functional. The settings on record: dose mg/kg 5-10. Put shortly:
as §2

For experiment [9], the system named is Rattus norvegicus. The experiment is described as follows: Antiestrogenic activity in ethynylestradiol-stimulated immature rat assessed as doubling of uterine weight up to 3 mg/kg, po administered for three days by uterotropic assay. The experiment is classed as functional, organism-based. On the set-up: dose 3 mg/kg. In outline:
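Modified Edgren–Calhoun method in immature rats. The test material was given orally for 3 days together with enough ethynylestradiol to double uterine weight, and uterine weight was the end point.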

Experiment [10] deals with Rattus norvegicus. The experiment is described as follows: Induction of vaginal cornification in ovariectomized mature rat at 10 to 20 mg/kg, po administered with sesame oil by Allen-Doisy method relative to control. Format: functional. The settings on record: dose mg/kg 10-20. In outline: as §2

For `C#C[C@]1(O)CC[C@H]2[C@@H]3CCc4cc(OC)ccc4[C@H]3CC[C@@]21C` [MESTRANOL], the Ratio is 0.84 in the experiment on Rattus norvegicus [1] and 0.0012 in the experiment listed under Oryctolagus cuniculus [2]. The Activity in the experiment with Rattus norvegicus [3] is 11%. This compound gave an IC50 in [4] of 200 nM.
As to `C#C[C@]1(O)CC[C@H]2[C@@H]3CCc4cc(OC5CCCC5)ccc4[C@H]3CC[C@@]21C` [QUINESTROL], the Ratio is 1.66 in the experiment on Rattus norvegicus [1] and 4e-05 in the experiment listed under Oryctolagus cuniculus [2]. Also, the IC50 in experiment [4] is 6000 nM. This compound showed an Activity with Rattus norvegicus [5] of 40%.
In the case of `C#C[C@@]1(O)CC[C@H]2[C@@H]3CCc4cc(OC5CCCC5)ccc4[C@H]3CC[C@@]21C`, the Ratio in the experiment on Rattus norvegicus [1] turned out to be 0.05. Besides, in the experiment listed under Oryctolagus cuniculus [6], the inhibition entry was “inactive”. The Activity in the experiment with Rattus norvegicus [7] was 25%.
As to `C#C[C@]1(O)CC[C@H]2[C@@H]3CCc4cc(O)ccc4[C@H]3CC[C@@]21C` [ETHINYL ESTRADIOL], the Activity in the experiment on Rattus norvegicus [3] came out at 10%. Also, the half-inhibitory concentration (IC50) in experiment [4] was 0.24 nM.
For `C#C[C@@]1(O)CC[C@H]2[C@@H]3CCc4cc(O)ccc4[C@H]3CC[C@@]21C`, in the experiment listed under Oryctolagus cuniculus [2], the Ratio came to 0.016. For the same compound, the Activity in the experiment with Rattus norvegicus [8] came out at 0%. In addition, the half-inhibitory concentration (IC50) in experiment [4] stood at 15 nM. For the same compound, the result in the experiment on Rattus norvegicus [9] was inactive.
As for `C#C[C@@]1(O)CC[C@H]2[C@@H]3CCc4cc(OC)ccc4[C@H]3CC[C@@]21C`, in the experiment with Rattus norvegicus [1], the Ratio was found to be 0.0023. The inhibition result in the experiment listed under Oryctolagus cuniculus [6] is “inactive”. For the same compound, the Activity in the experiment on Rattus norvegicus [10] came out at 0%.
